In ChEMBL document CHEMBL3603811, “Design, chemical synthesis and biological evaluation of 3-spiromorpholinone/3-spirocarbamate androsterone derivatives as inhibitors of 17β-hydroxysteroid dehydrogenase type 3” (Bioorg Med Chem, 2015):

What was measured:
[1] = molecular target: T1, 17-beta-hydroxysteroid dehydrogenase type 3 (Rattus norvegicus, UniProt O54939); test: Inhibition of 17beta-HSD3 in rat testes microsomes using [14C]-4-androstene-3,17-dione as substrate after 2 hrs; design: species or system Testis
T1 sequence (O54939 whole entry): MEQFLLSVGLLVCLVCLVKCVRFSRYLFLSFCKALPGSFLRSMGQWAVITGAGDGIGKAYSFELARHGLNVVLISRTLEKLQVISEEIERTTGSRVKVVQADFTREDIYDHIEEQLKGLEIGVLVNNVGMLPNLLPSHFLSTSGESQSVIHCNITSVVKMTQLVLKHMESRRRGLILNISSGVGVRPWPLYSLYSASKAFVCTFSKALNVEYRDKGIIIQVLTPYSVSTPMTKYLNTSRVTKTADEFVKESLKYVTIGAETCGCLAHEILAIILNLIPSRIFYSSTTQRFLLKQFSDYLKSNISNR
In short: (§1)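 Rat testis microsomes: homogenate in phosphate/sucrose/EDTA buffer pH 7.5 with protease inhibitors, spun 12,500g, then pellet from 100,000g, at 4 °C. Reaction 2 h at 37 °C in 50 mM sodium phosphate pH 7.4, 20% glycerol, 1 mM EDTA, with NADPH and [14C]-Δ4-dione (50 nM). Inhibitor in DMSO. [14C]-T and substrate identified against reference steroids and quantified. Percent transformation and percent inhibition calculated.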

[2] = molecular target: T2, 17-beta-hydroxysteroid dehydrogenase type 3 (Homo sapiens) (UniProt P37058); test: Inhibition of 17beta-HSD3 (unknown origin) expressed in human LNCaP cells using [14C]-4-androstene-3,17-dione as substrate at 1 uM after 3 hrs; type: cell-based
T2 sequence (whole entry): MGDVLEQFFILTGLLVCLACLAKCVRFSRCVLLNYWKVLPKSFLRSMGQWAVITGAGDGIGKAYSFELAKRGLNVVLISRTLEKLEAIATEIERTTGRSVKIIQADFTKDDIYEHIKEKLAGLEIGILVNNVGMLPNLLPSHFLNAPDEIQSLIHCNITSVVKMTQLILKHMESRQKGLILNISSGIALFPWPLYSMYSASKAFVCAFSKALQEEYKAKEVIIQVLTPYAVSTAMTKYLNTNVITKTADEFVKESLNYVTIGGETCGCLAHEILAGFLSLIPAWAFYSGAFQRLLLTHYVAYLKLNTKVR
In short: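 LNCaP cells stably transfected with 17β-HSD3, kept under hygromycin, which was omitted during assay. 15,000 cells/well grown 3 days in protocol medium, then given 15 nM [14C]-4-androstene-3,17-dione plus inhibitor in DMSO (final 0.05%) for 3 h. Steroids extracted from medium, separated by TLC and quantified. Percent inhibition of T formation calculated.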

[3] = molecular target: T3, 17-beta-hydroxysteroid dehydrogenase type 3 (Rattus norvegicus) (UniProt O54939); test: Inhibition of 17beta-HSD3 in rat testes microsomes using [14C]-4-androstene-3,17-dione as substrate measured based on 18% of initial enzyme transformation at 1 uM after 2 hrs; conditions: Testis; in short: as §1
T3 sequence (whole entry): T1 sequence (O54939 whole entry)

LAPC4 [4] = test: Androgenic activity in human LAPC4 cells expressing androgen receptor assessed as induction of cell proliferation at 1 uM after 3 days by MTS assay relative to control; type: functional
In short: (§2)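 LAPC-4 (AR+) cells in RPMI-1640 with 5% dextran-coated charcoal-treated FBS to remove hormones. Triplicate cultures of 10,000 cells preincubated 24 h at 37 °C, 5% CO2. Compounds from 10^-2 M DMSO stock, diluted in medium, added for 3 days (final DMSO 0.05%; vehicle controls). Growth read by MTS. Androgenicity = % proliferation minus basal set at 100%.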

LAPC4 [5] = test: Androgenic activity in human LAPC4 cells expressing androgen receptor assessed as induction of cell proliferation at 0.1 uM after 3 days by MTS assay relative to control; type: functional; in short: as §2
[6] = molecular target: T3, 17-beta-hydroxysteroid dehydrogenase type 3 (Rattus norvegicus); test: Ratio of delta4-dione IC50 to compound IC50 for 17beta-HSD3 in rat testes microsomes; conditions: Testis
[7] = molecular target: T3, 17-beta-hydroxysteroid dehydrogenase type 3 (Rattus norvegicus); test: Inhibition of 17beta-HSD3 in rat testes microsomes using [14C]-4-androstene-3,17-dione as substrate measured based on 18% of initial enzyme transformation at 0.1 uM after 2 hrs; conditions: Testis; in short: as §1
[8] = molecular target: T3, 17-beta-hydroxysteroid dehydrogenase type 3 (Rattus norvegicus); test: Inhibition of 17beta-HSD3 in rat testes microsomes using [14C]-4-androstene-3,17-dione as substrate measured based on 18% of initial enzyme transformation at 0.01 uM after 2 hrs; conditions: Testis; in short: as §1
[9] = molecular target: T3, 17-beta-hydroxysteroid dehydrogenase type 3 (Rattus norvegicus); test: Inhibition of 17beta-HSD3 in rat testes microsomes using [14C]-4-androstene-3,17-dione as substrate measured based on 33% of initial enzyme transformation at 1 uM after 2 hrs; conditions: Testis; in short: as §1
[10] = molecular target: T2, 17-beta-hydroxysteroid dehydrogenase type 3 (Homo sapiens); conditions: LNCaP, 0.5 uM
[11] = molecular target: T3, 17-beta-hydroxysteroid dehydrogenase type 3 (Rattus norvegicus); test: Inhibition of 17beta-HSD3 in rat testes microsomes using [14C]-4-androstene-3,17-dione as substrate measured based on 4% of initial enzyme transformation at 10 uM after 2 hrs; conditions: Testis; in short: as §1
[12] = molecular target: T3, 17-beta-hydroxysteroid dehydrogenase type 3 (Rattus norvegicus); test: Inhibition of 17beta-HSD3 in rat testes microsomes using [14C]-4-androstene-3,17-dione as substrate measured based on 33% of initial enzyme transformation at 10 uM after 2 hrs; conditions: Testis; in short: as §1
[13] = molecular target: T3, 17-beta-hydroxysteroid dehydrogenase type 3 (Rattus norvegicus); test: Inhibition of 17beta-HSD3 in rat testes microsomes using [14C]-4-androstene-3,17-dione as substrate measured based on 4% of initial enzyme transformation at 1 uM after 2 hrs; conditions: Testis; in short: as §1
[14] = molecular target: T3, 17-beta-hydroxysteroid dehydrogenase type 3 (Rattus norvegicus); test: Inhibition of 17beta-HSD3 in rat testes microsomes using [14C]-4-androstene-3,17-dione as substrate measured based on 33% of initial enzyme transformation at 0.1 uM after 2 hrs; conditions: Testis; in short: as §1

Row | SMILES | IC50 [1] | inhibition [2] | inhibition [3] | Activity (LAPC4 [4]) | Activity (LAPC4 [5]) | Ratio IC50 [6] | inhibition [7] | inhibition [8] | inhibition [9] | inhibition [10] | inhibition [11] | inhibition [12] | inhibition [13] | inhibition [14]
1 | C[C@]12CC[C@@H](O)C[C@@H]1CC[C@@H]1[C@@H]2CC[C@]2(C)C(=O)CC[C@@H]12 [ANDROSTERONE] | 90 nM |  |  |  |  |  |  |  |  |  |  |  |  | 
2 | C[C@]12CC[C@@]3(C[C@@H]1CC[C@@H]1[C@@H]2CC[C@]2(C)C(=O)CC[C@@H]12)CN(S(=O)(=O)c1ccc(C(F)(F)F)cc1)CC(=O)O3 | 28 nM | 10% | 85.1% | 0% | 0% | 6 | 48.6% | 32.9% |  |  |  |  |  | 
3 | C[C@]12CCC(=O)C=C1CC[C@@H]1[C@@H]2CC[C@]2(C)C(=O)CC[C@@H]12 [ANDROSTENEDIONE] | 169 nM |  |  |  |  |  |  |  |  |  |  |  |  | 
4 | C[C@]12CC[C@@]3(C[C@@H]1CC[C@@H]1[C@@H]2CC[C@]2(C)C(=O)CC[C@@H]12)CN(C(=O)c1ccc(C(F)(F)F)cc1)CC(=O)O3 | 88 nM | 40% | 87.1% | 0% | 0% | 2 | 45.4% | 24.3% |  |  |  |  |  | 
5 | C[C@@H]1CN(S(=O)(=O)c2ccccc2C(F)(F)F)[C@@H](C)CN1C[C@@]1(O)CC[C@@]2(C)[C@@H](CC[C@@H]3[C@@H]2CC[C@]2(C)C(=O)CC[C@@H]32)C1 | 13 nM |  |  | 0% | 0% |  | 43.7% | 32.4% | 94.4% | 100% | 97.1% | 94% | 96.4% | 89.4%
